Key:
[1] = Ratio of binding affinity of PNMT to alpha-2 receptors.
[2] = biological target: T1, Phenylethanolamine N-methyltransferase (Bos taurus, UniProt P10938); assay: In vitro inhibition of PNMT (Phenylethanolamine N-Methyltransferase).
T1 sequence (P10938 whole entry): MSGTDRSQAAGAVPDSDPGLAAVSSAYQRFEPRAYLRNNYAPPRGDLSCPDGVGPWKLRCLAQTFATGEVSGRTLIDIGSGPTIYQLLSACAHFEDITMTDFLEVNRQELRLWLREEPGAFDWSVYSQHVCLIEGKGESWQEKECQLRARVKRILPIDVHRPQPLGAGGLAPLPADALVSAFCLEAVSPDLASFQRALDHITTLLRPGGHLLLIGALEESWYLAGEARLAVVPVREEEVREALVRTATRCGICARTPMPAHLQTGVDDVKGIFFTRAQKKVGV

[3] = biological target: T2, Adrenergic receptor alpha-2 (Rattus norvegicus, UniProt P22086+P19328+P22909); assay: In vitro inhibition of [3H]clonidine binding at the alpha-2 adrenergic receptor.; assay type: protein assay
T2 sequence (P22086 whole entry): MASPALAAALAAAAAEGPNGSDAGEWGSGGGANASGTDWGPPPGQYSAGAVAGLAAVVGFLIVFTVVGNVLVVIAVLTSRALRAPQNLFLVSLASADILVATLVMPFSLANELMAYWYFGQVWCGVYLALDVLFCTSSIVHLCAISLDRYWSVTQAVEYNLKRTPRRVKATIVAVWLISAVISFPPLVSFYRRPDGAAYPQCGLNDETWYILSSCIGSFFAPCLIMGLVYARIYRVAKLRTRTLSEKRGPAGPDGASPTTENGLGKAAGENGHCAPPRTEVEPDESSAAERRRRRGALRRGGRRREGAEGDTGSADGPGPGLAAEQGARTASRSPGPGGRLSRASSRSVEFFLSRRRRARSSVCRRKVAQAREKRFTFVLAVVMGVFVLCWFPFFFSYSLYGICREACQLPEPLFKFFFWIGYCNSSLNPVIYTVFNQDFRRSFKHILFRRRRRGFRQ
T2 sequence (P19328 whole entry): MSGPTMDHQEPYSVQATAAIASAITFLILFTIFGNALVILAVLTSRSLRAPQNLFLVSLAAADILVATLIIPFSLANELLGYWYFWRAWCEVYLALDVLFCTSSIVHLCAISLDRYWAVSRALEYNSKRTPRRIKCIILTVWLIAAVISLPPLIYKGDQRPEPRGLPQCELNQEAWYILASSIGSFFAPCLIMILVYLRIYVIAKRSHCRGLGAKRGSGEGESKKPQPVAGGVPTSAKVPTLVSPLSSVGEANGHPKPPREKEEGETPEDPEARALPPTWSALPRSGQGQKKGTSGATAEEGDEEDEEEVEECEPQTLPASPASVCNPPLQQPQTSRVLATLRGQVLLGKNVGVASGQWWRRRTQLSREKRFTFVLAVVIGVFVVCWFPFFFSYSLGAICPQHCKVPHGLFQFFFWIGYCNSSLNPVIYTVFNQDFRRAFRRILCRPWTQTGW
T2 sequence (P22909 whole entry): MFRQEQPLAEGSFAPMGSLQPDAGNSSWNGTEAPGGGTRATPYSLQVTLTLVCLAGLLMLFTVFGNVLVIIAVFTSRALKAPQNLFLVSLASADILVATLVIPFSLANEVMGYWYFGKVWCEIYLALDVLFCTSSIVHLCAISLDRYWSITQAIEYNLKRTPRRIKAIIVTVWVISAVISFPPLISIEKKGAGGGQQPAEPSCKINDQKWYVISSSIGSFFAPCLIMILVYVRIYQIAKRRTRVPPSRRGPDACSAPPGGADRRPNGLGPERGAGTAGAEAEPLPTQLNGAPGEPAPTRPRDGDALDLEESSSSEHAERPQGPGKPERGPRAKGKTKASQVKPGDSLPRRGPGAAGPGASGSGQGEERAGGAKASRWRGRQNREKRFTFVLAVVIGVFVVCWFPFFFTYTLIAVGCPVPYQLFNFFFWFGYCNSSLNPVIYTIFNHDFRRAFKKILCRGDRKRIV
Procedure, shortened: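 Membranes from male Sprague-Dawley rat cortex, homogenized and washed in 50 mM Tris/HCl pH 7.7. Incubated with [3H]clonidine (final 2.0 nM) and various inhibitor concentrations, 1 mL final volume, 25 °C for 30 min. Terminated by vacuum filtration on GF/B filters and counted. Nonspecific binding defined with 2 µM phentolamine. IC50 by log-probit analysis; Ki = IC50/(1 + [clonidine]/KD).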

| Structure (SMILES) | Selectivity [1] | Ki [2] | Ki [3] |
| --- | --- | --- | --- |
| O=[N+]([O-])c1ccc2c(c1)CNC(CF)C2 (centres undefined) | 140 |  |  |
| O=S(=O)(Nc1ccc(Cl)cc1)c1ccc2c(c1)CN[C@H](CF)C2 | 53 | 1.9 µM | 101 µM |
| FC[C@@H]1Cc2ccccc2CN1 | 3.7 | 9.9 µM | 37 µM |
| FCC1Cc2ccccc2CN1 (centres undefined) | 2.5 |  |  |
| Clc1ccc2c(c1Cl)CNCC2 | 0.095 |  |  |
| NS(=O)(=O)c1ccc2c(c1)CNC(CO)C2 (centres undefined) | 4100 |  |  |
| O=[N+]([O-])c1ccc2c(c1)CN[C@H](CF)C2 | 160 | 0.88 µM | 140 µM |
| ClC[C@@H]1Cc2ccccc2CN1 | 0.55 | 12 µM | 6.6 µM |
| CCC1Cc2ccccc2CN1 (centres undefined) | 0.028 |  |  |
| FC[C@H]1Cc2ccc(Br)cc2CN1 | 6.1 | 0.51 µM | 3.1 µM |
| C[C@H]1Cc2ccccc2CN1 | 0.15 | 38 µM | 5.7 µM |
| NS(=O)(=O)c1ccc2c(c1)CNC(CF)C2 (centres undefined) | 1000 |  |  |
| C[C@@H]1Cc2ccccc2CN1 | 0.49 | 1 µM | 0.49 µM |
| FCC1Cc2ccc(Br)cc2CN1 (centres undefined) | 10 |  |  |
| O=S(=O)(Nc1ccc(Cl)cc1)c1ccc2c(c1)CNC(CF)C2 (centres undefined) | 220 |  |  |
| C[C@@H]1Cc2ccc([N+](=O)[O-])cc2CN1 | 76 | 0.25 µM | 19 µM |
| N#Cc1ccc2c(c1)CN[C@@H](CF)C2 | 370 | 0.97 µM | 360 µM |

| Structure (SMILES) | Selectivity [1] | Ki [2] | Ki [3] |
| --- | --- | --- | --- |
| O=S(=O)(Nc1ccc(Cl)cc1)c1ccc2c(c1)CN[C@@H](CF)C2 | 350 | 0.28 µM | 97 µM |
| O=[N+]([O-])c1ccc2c(c1)CN[C@@H](CF)C2 | 90 | 0.52 µM | 47 µM |
| CC1Cc2ccccc2CN1 (centres undefined) | 0.36 |  |  |
| OC[C@H]1Cc2ccccc2CN1 | 7.9 |  |  |
| c1ccc2c(c1)CCNC2 | 0.35 |  |  |
| O=[N+]([O-])c1ccc2c(c1)CN[C@H](CCl)C2 | 410 | 0.66 µM | 270 µM |
| ClC[C@H]1Cc2ccccc2CN1 | 0.66 | 3.5 µM | 2.3 µM |
| C[C@H]1Cc2ccc([N+](=O)[O-])cc2CN1 | 41 | 1.3 µM | 53 µM |
| FC[C@@H]1Cc2ccc(Br)cc2CN1 | 36 | 0.47 µM | 17 µM |
| OC[C@@H]1Cc2ccc(Br)cc2CN1 | 2 | 0.48 µM | 0.97 µM |
| OC[C@@H]1Cc2ccccc2CN1 | 1.1 |  |  |
| OCC1Cc2ccccc2CN1 (centres undefined) | 6 |  |  |
| O=[N+]([O-])c1ccc2c(c1)CN[C@@H](CCl)C2 | 210 | 0.47 µM | 100 µM |
| N#Cc1ccc2c(c1)CN[C@H](CF)C2 | 170 | 3.5 µM | 580 µM |
| N#Cc1ccc2c(c1)CNC(CF)C2 (centres undefined) | 420 |  |  |
| OC[C@H]1Cc2ccc(Br)cc2CN1 | 3.2 | 0.38 µM | 1.2 µM |
| FC[C@H]1Cc2ccccc2CN1 | 4.2 | 0.69 µM | 2.9 µM |

Reference: ChEMBL document CHEMBL1132448, “Enantiospecific synthesis of 3-fluoromethyl-, 3-hydroxymethyl-, and 3-chloromethyl-1,2,3,4-tetrahydroisoquinolines as selective inhibitors of phenylethanolamine N-methyltransferase versus the alpha(2)-adrenoceptor” (J Med Chem, 1999)
